Experimental data published in ChEMBL document CHEMBL1126620, “Systematic substitution of an oxytocin antagonist with D-amino acids: unexpected high antagonistic potency of the D-Cys6-substituted analogue” (J Med Chem, 1993).

Organism: Rattus norvegicus
Assay: In vitro competitive antagonist effect of OT contractile action in the rat uterus determined by the rat oxytocic assay in presence of Mg2+
Assay type: functional
Conditions: read-out: pA2 (converted)
How it was run: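 Isolated rat uterus, oxytocin-induced contraction, bath containing magnesium salts; pA2 (negative log molar antagonist concentration halving agonist response) obtained by Schild method from at least four separate assays.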

In order of falling Kb:
1. CC[C@H](C)[C@@H]1NC(=O)[C@@H](Cc2c[nH]c3ccccc23)NC(=O)CC2(CCCCC2)SSC[C@@H](C(=O)N2CCC[C@H]2C(=O)N[C@@H](CCCNC(=N)N)C(=O)NCC(N)=O)NC(=O)[C@H](CC(N)=O)NC(=O)[C@@H]([C@H](C)O)NC1=O  11.2 µM
2. CC[C@H](C)[C@H]1NC(=O)[C@@H](Cc2c[nH]c3ccccc23)NC(=O)CC2(CCCCC2)SSC[C@@H](C(=O)N2CCC[C@H]2C(=O)N[C@@H](CCCN=C(N)N)C(=O)NCC(N)=O)NC(=O)[C@H](CC(N)=O)NC(=O)[C@H](CCC(N)=O)NC1=O  7.76 µM
3. CC[C@@H](C)[C@H]1NC(=O)[C@@H](Cc2c[nH]c3ccccc23)NC(=O)CC2(CCCCC2)SSC[C@@H](C(=O)N2CCC[C@H]2C(=O)N[C@@H](CCCN=C(N)N)C(=O)NCC(N)=O)NC(=O)[C@H](CC(N)=O)NC(=O)[C@H](CCC(N)=O)NC1=O  5.89 µM
4. CC[C@H](C)[C@@H]1NC(=O)[C@@H](Cc2c[nH]c3ccccc23)NC(=O)CC2(CCCCC2)SSC[C@@H](C(=O)N2CCC[C@H]2C(=O)N[C@@H](CCCN=C(N)N)C(=O)NCC(N)=O)NC(=O)[C@H](CC(N)=O)NC(=O)[C@@H](CC(N)=O)NC1=O  3.89 µM
5. CC[C@H](C)[C@@H]1NC(=O)[C@@H](Cc2c[nH]c3ccccc23)NC(=O)CC2(CCCCC2)SSC[C@@H](C(=O)N2CCC[C@H]2C(=O)N[C@@H](CCCN=C(N)N)C(=O)NCC(N)=O)NC(=O)[C@H](CC(N)=O)NC(=O)[C@@H](CCCNC(N)=O)NC1=O  3.09 µM
6. CC[C@H](C)[C@@H]1NC(=O)[C@@H](Cc2c[nH]c3ccccc23)NC(=O)CC2(CCCCC2)SSC[C@@H](C(=O)N2CCC[C@@H]2C(=O)N[C@@H](CCCN=C(N)N)C(=O)NCC(N)=O)NC(=O)[C@H](CC(N)=O)NC(=O)[C@H](CCC(N)=O)NC1=O  0.0141 µM
7. CC[C@H](C)[C@@H]1NC(=O)[C@@H](Cc2c[nH]c3ccccc23)NC(=O)CC2(CCCCC2)SSC[C@@H](C(=O)N2CCC[C@H]2C(=O)N[C@H](CCCN=C(N)N)C(=O)NCC(N)=O)NC(=O)[C@H](CC(N)=O)NC(=O)[C@H](CCC(N)=O)NC1=O  0.0123 µM
8. CC[C@H](C)[C@@H]1NC(=O)[C@@H](Cc2c[nH]c3ccccc23)NC(=O)CC2(CCCCC2)SSC(C)(C)[C@H](C(=O)N2CCC[C@H]2C(=O)N[C@@H](CCCNC(=N)N)C(=O)NCC(N)=O)NC(=O)[C@H](CC(N)=O)NC(=O)[C@H](CCC(N)=O)NC1=O  0.0105 µM
9. CC[C@H](C)[C@@H]1NC(=O)[C@@H](Cc2c[nH]c3ccccc23)NC(=O)CC2(CCCCC2)SSC[C@H](C(=O)N2CCC[C@H]2C(=O)N[C@@H](CCCN=C(N)N)C(=O)NCC(N)=O)NC(=O)[C@H](CC(N)=O)NC(=O)[C@H](CCC(N)=O)NC1=O  0.00513 µM

System: Rattus norvegicus
Assay: In vivo evaluation for the competitive antagonism of Antidiuretic action in the rat determined by the rat antidiuretic assay
Conditions: Urine, read-out: pA2 (converted)

CC[C@H](C)[C@@H]1NC(=O)[C@@H](Cc2c[nH]c3ccccc23)NC(=O)CC2(CCCCC2)SSC[C@H](C(=O)N2CCC[C@H]2C(=O)N[C@@H](CCCN=C(N)N)C(=O)NCC(N)=O)NC(=O)[C@H](CC(N)=O)NC(=O)[C@H](CCC(N)=O)NC1=O and CC[C@H](C)[C@@H]1NC(=O)[C@@H](Cc2c[nH]c3ccccc23)NC(=O)CC2(CCCCC2)SSC[C@@H](C(=O)N2CCC[C@H]2C(=O)N[C@H](CCCN=C(N)N)C(=O)NCC(N)=O)NC(=O)[C@H](CC(N)=O)NC(=O)[C@H](CCC(N)=O)NC1=O cannot be ordered by Kb: greater than 501 nM for the first, greater than 2510 nM for the second.

CC[C@H](C)[C@@H]1NC(=O)[C@@H](Cc2c[nH]c3ccccc23)NC(=O)CC2(CCCCC2)SSC[C@@H](C(=O)N2CCC[C@H]2C(=O)N[C@@H](CCCN=C(N)N)C(=O)NCC(N)=O)NC(=O)[C@H](CC(N)=O)NC(=O)[C@H](CCC(N)=O)NC1=O was tested, and the Kb was greater than 1260 nM.
